The text below walks through data of ChEMBL document CHEMBL3046169, “Synthesis and bioactivity study of 2-acylamino-substituted N'-benzylbenzohydrazide derivatives” (2012).

≈ marks a conversion by molar mass, not a printed value.

As usually defined, the mortality is the share of the test organisms that died. The term LC50 denotes the concentration lethal to half of the exposed cells or organisms.

Common to all, as to type: functional
In one assay the test system is Aphis gossypii. In words: Pesticidal activity against Aphis gossypii (cotton aphid) third-instar nymphae grown on tender Hibiscus syriacus leaves assessed as pest mortality at 600 mg/L measured 24 hr post compound exposure. The settings on record: in Hibiscus syriacus. Put shortly: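 Leaf-dip bioassay: over 30 healthy apterous third-instar nymphs on tender Hibiscus syriacus leaves dipped 5 s in compound diluted in distilled water with 0.05% Triton X-100, excess fluid removed. Held in illumination box at 25 ± 1 °C; mortality scored after 24 h. Tests in triplicate.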

The subject of another assay is Plutella xylostella. Kind of assay: Pesticidal activity against Plutella xylostella (diamondback moth) second-instar larvae grown on cruciferous vegetables leaves leaves as pest mortality at 600 mg/L measured 48 hr post compound exposure. Put shortly: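 Over 20 second-instar larvae on cruciferous vegetable leaves dipped 5 s in compound diluted in distilled water containing 0.05% Triton X-100, excess liquid removed. Kept in illumination box at 25 ± 1 °C; mortality recorded 48 h after treatment. Each test in triplicate.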

For assay [1], the system named is Tetranychus cinnabarinus. Kind of assay: Pesticidal activity against Tetranychus cinnabarinus (carmine spider mite) third- instar larvae grown on Phaseolus vulgaris leaves assessed as pest mortality at 600 mg/L measured 48 hr post compound exposure. Put shortly: (§1)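 More than 20 third-instar mite larvae on Phaseolus vulgaris leaves dipped 5 s in compound solutions (water with 0.05% Triton X-100), excess liquor removed. Larvae held at 25 ± 1 °C in illumination box; mortality read at 48 h. Primary screen at 600 mg L⁻¹, follow-up at 400, 200, 100, 50 and 25 mg L⁻¹ with LC50 calculated. Triplicate tests.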

For assay [2], the system named is Tetranychus cinnabarinus. In words: Pesticidal activity against Tetranychus cinnabarinus (carmine spider mite) third- instar larvae grown on Phaseolus vulgaris leaves assessed as pest mortality at 200 mg/L measured 48 hr post compound exposure. Put shortly: as §1
The subject of assay [3] is Tetranychus cinnabarinus. In words: Pesticidal activity against Tetranychus cinnabarinus (carmine spider mite) third- instar larvae grown on Phaseolus vulgaris leaves assessed as pest mortality at 100 mg/L measured 48 hr post compound exposure. The method, boiled down: as §1
Assay [4] concerns Tetranychus cinnabarinus. Kind of assay: Pesticidal activity against Tetranychus cinnabarinus (carmine spider mite) third- instar larvae grown on Phaseolus vulgaris leaves assessed as pest mortality at 50 mg/L measured 48 hr post compound exposure. Put shortly:
as §1

Assay [5] relates to Tetranychus cinnabarinus. Kind of assay: Pesticidal activity against Tetranychus cinnabarinus (carmine spider mite) third- instar larvae grown on Phaseolus vulgaris leaves assessed as pest mortality at 400 mg/L measured 48 hr post compound exposure. Put shortly:
as §1

The test system of assay [6] is Tetranychus cinnabarinus. Kind of assay: Pesticidal activity against Tetranychus cinnabarinus (carmine spider mite) third- instar larvae grown on Phaseolus vulgaris leaves assessed as pest mortality measured 48 hr post compound exposure. The method, boiled down: as §1
Assay [7] deals with Tetranychus cinnabarinus. Kind of assay: Pesticidal activity against Tetranychus cinnabarinus (carmine spider mite) third- instar larvae grown on Phaseolus vulgaris leaves assessed as pest mortality at 25 mg/L measured 48 hr post compound exposure. The method, boiled down: as §1

With `Cc1cccc(C(=O)NNCc2ccc(Cl)cc2Cl)c1NC(=O)C(C)(C)C`, the mortality at 600 µg/mL in the assay with Aphis gossypii is 89.4%; in the assay with Plutella xylostella it was 50%; with Tetranychus cinnabarinus [1], 52.9%.
The corresponding values for `Cc1cc(Cl)cc(C(=O)NNCc2ccccc2Cl)c1NC(=O)C(C)(C)CCl` are 14.5%, 64% and 11%.
The corresponding values for `Cc1cc(Cl)cc(C(=O)NNCc2cccc(C(F)(F)F)c2)c1NC(=O)C(C)(C)CCl` are 5.1%, 52% and 61.8%.
For `Cc1cc(Br)cc(C(=O)NNCc2ccc(Cl)nc2)c1NC(=O)C(C)(C)CCl`, the mortality at 600 µg/mL turned out to be 33.3% with Aphis gossypii, 52% in the assay on Plutella xylostella and 55.8% in the assay with Tetranychus cinnabarinus [1].
For `Cc1cc(Br)cc(C(=O)NNCc2ccccc2Cl)c1NC(=O)CC(C)(C)C` the same measures were 88%, 76% and 11.6%.
For `Cc1cc(Br)cc(C(=O)NNCc2ccccc2)c1NC(=O)CC(C)(C)C` the same measures were 96.6%, 22% and 78.1%.
Take `Cc1cc(Cl)cc(C(=O)NNCc2ccc(F)cc2)c1NC(=O)C(C)(C)C`: the results for the mortality at 600 µg/mL in the assay on Aphis gossypii, with Plutella xylostella and in the assay with Tetranychus cinnabarinus [1] were 41.5%, 88% and 73.8%, respectively.
For `Cc1cc(Br)cc(C(=O)NNCc2ccc(Cl)cc2Cl)c1NC(=O)C(C)(C)C` the same measures were 90.2%, 34% and 77%.
For `Cc1cccc(C(=O)NNCc2ccccc2Cl)c1NC(=O)C(C)(C)CCl` the same measures were 68.8%, 22% and 46.7%.
With `Cc1cc(Cl)cc(C(=O)NNCc2ccc(Cl)cc2Cl)c1NC(=O)C(C)(C)CCl`, the mortality at 600 µg/mL is 42.3% in the assay on Aphis gossypii and 73.8% with Tetranychus cinnabarinus [1].
In the case of `CC(C)(C)CC(=O)Nc1ccc(Cl)cc1C(=O)NNCc1ccccc1F`, the values for the mortality at 600 µg/mL in the assay on Aphis gossypii, in the assay on Plutella xylostella and in the assay with Tetranychus cinnabarinus [1] were 1.8%, 28% and 77.6%, respectively.
As to `Cc1cccc(C(=O)NNCc2cccc(C(F)(F)F)c2)c1NC(=O)CC(C)(C)C`, the mortality at 600 µg/mL was 94.2% in the assay with Aphis gossypii, 40% with Plutella xylostella and 57.9% in the assay with Tetranychus cinnabarinus [1].
For `Cc1cc(Br)cc(C(=O)NNCc2ccccc2)c1NC(=O)C(C)(C)CCl` the same measures were 84.6%, 52% and 20.3%.
Turning to `CC(C)(C)C(=O)Nc1ccc(Cl)cc1C(=O)NNCc1ccc(F)cc1`, the values for the mortality at 600 µg/mL in the assay on Aphis gossypii and in the assay with Tetranychus cinnabarinus [1] were 91.3% and 73.8%, respectively.
With `Cc1cc(Cl)cc(C(=O)NNCc2ccccc2)c1NC(=O)C(C)(C)CCl`, the results for the mortality at 600 µg/mL with Aphis gossypii, in the assay with Plutella xylostella and in the assay with Tetranychus cinnabarinus [1] were 68.5%, 52% and 50.9%, respectively.
Regarding `Cc1cccc(C(=O)NNCc2ccccc2Cl)c1NC(=O)C(C)(C)C`, the figures for the mortality at 600 µg/mL in the assay with Aphis gossypii, in the assay on Plutella xylostella and with Tetranychus cinnabarinus [1] were 92.2%, 64% and 5.9%, respectively.
For `Cc1cc(Cl)cc(C(=O)NNCc2ccc(Cl)nc2)c1NC(=O)C(C)(C)C` the same measures were 24.2%, 50% and 81.3%.
For `Cc1cc(Cl)cc(C(=O)NNCc2ccccc2F)c1NC(=O)C(C)(C)C` the same measures were 38.9%, 76% and 80.5%.
For `Cc1cccc(C(=O)NNCc2ccc(Cl)nc2)c1NC(=O)CC(C)(C)C` the same measures were 65.5%, 100% and 19.3%.
For `Cc1cc(Br)cc(C(=O)NNCc2ccccc2Cl)c1NC(=O)C(C)(C)C`, the mortality at 600 µg/mL amounted to 49.1% with Aphis gossypii, 64% with Plutella xylostella and 40.1% in the assay with Tetranychus cinnabarinus [1].
For `Cc1cc(Br)cc(C(=O)NNCc2cccc(C(F)(F)F)c2)c1NC(=O)C(C)(C)CCl` the same measures were 78.6%, 52% and 72.7%.
On to `Cc1cccc(C(=O)NNCc2cccc(C(F)(F)F)c2)c1NC(=O)C(C)(C)C`, for which the mortality at 600 µg/mL was 75% with Aphis gossypii, 64% in the assay on Plutella xylostella and 46.8% in the assay with Tetranychus cinnabarinus [1].
For `Cc1cc(Cl)cc(C(=O)NNCc2ccc(Cl)cc2Cl)c1NC(=O)C(C)(C)C` the same measures were 77.8%, 64% and 69%.
With `Cc1cc(Br)cc(C(=O)NNCc2ccccc2)c1NC(=O)C(C)(C)C`, the mortality at 600 µg/mL with Aphis gossypii is 86.1%; in the assay with Plutella xylostella it was 50%; in the assay with Tetranychus cinnabarinus [1], 64.9%.
For `Cc1cc(Cl)cc(C(=O)NNCc2cccc(C(F)(F)F)c2)c1NC(=O)C(C)(C)C` the same measures were 68.3%, 40% and 8.6%.
For `Cc1cc(Cl)cc(C(=O)NNCc2ccc(Cl)cc2Cl)c1NC(=O)CC(C)(C)C`, the mortality at 600 µg/mL came to 62% with Aphis gossypii, 88% in the assay with Plutella xylostella and 88.8% in the assay on Tetranychus cinnabarinus [1].
The corresponding values for `Cc1cc(Cl)cc(C(=O)NNCc2ccc(Cl)nc2)c1NC(=O)C(C)(C)CCl` are 30.6%, 16% and 47.1%.
In the case of `Cc1cc(Cl)cc(C(=O)NNCc2ccccc2F)c1NC(=O)C(C)(C)CCl`, the mortality at 600 µg/mL in the assay on Aphis gossypii worked out at 70.2%; with Plutella xylostella, 100%; in the assay with Tetranychus cinnabarinus [1], 61.1%.
For `Cc1cc(Br)cc(C(=O)NNCc2ccc(Cl)cc2Cl)c1NC(=O)C(C)(C)CCl` the same measures were 3.8%, 70% and 82.5%.
Take `Cc1cc(Br)cc(C(=O)NNCc2ccc(Cl)nc2)c1NC(=O)CC(C)(C)C`: the mortality at 600 µg/mL came out at 25.9% with Aphis gossypii, 40% in the assay with Plutella xylostella and 23.4% in the assay with Tetranychus cinnabarinus [1].
For `Cc1cc(Br)cc(C(=O)NNCc2ccc(Cl)nc2)c1NC(=O)C(C)(C)C` the same measures were 96.2%, 64% and 19.3%.
For `Cc1cc(Cl)cc(C(=O)NNCc2ccccc2)c1NC(=O)CC(C)(C)C` the same measures were 70.4%, 94% and 70.1%.
For `Cc1cccc(C(=O)NNCc2ccccc2)c1NC(=O)C(C)(C)CCl` the same measures were 95.6%, 52% and 79.3%.
For the compound `Cc1cccc(C(=O)NNCc2ccccc2)c1NC(=O)C(C)(C)C`, the mortality at 600 µg/mL in the assay on Aphis gossypii worked out at 62.3%; in the assay with Plutella xylostella, 52%; with Tetranychus cinnabarinus [1], 16.7%.
For `Cc1cc(Cl)cc(C(=O)NNCc2ccc(F)cc2)c1NC(=O)C(C)(C)CCl` the same measures were 81.5%, 64% and 67%.
On to `Cc1cc(Br)cc(C(=O)NNCc2cccc(C(F)(F)F)c2)c1NC(=O)C(C)(C)C`, for which the mortality at 600 µg/mL in the assay on Aphis gossypii was determined as 54.2%; with Plutella xylostella, 16%; with Tetranychus cinnabarinus [1], 19.8%.
The corresponding values for `Cc1cc(Cl)cc(C(=O)NNCc2cccc(C(F)(F)F)c2)c1NC(=O)CC(C)(C)C` are 58.3%, 76% and 77.2%.
The corresponding values for `CC(C)(C)C(=O)Nc1ccc(Cl)cc1C(=O)NNCc1cccc(C(F)(F)F)c1` are 28.9%, 28% and 73.8%.
For the compound `CC(C)(C)c1ccc(CSc2cnn(C(C)(C)C)c(=O)c2Cl)cc1` [PYRIDABEN], the mortality at 200 µg/mL in the assay on Tetranychus cinnabarinus [2] is 100%. Besides, the mortality at 100 µg/mL in the assay on Tetranychus cinnabarinus [3] is 100%. In the assay with Tetranychus cinnabarinus [4], the mortality at 50 µg/mL came to 100%. For the same compound, the mortality at 400 µg/mL in the assay with Tetranychus cinnabarinus [5] was determined as 100%. For the same compound, the LC50 with Tetranychus cinnabarinus [6] came to 5.5 µg/mL (≈ 15.1 µM). The mortality at 25 µg/mL with Tetranychus cinnabarinus [7] was 97.7%.
For `Cc1cc(Cl)cc(C(=O)NNCc2ccccc2)c1NC(=O)C(C)(C)C`, the mortality at 600 µg/mL in the assay with Aphis gossypii turned out to be 52.4%; in the assay on Plutella xylostella, 34%; in the assay with Tetranychus cinnabarinus [1], 92.5%.
